Screens from PubChem.
A selection: hits, their analogues and other compounds. The true share with any hit is near 1.3%.
Rad51 HR inh – blocks human Rad51 in homologous recombination; AID 1385; Q06609; hRad51 DNA strand exchange, fluorescence dequenching; 200,000 compounds, 0.085% hits; inhibition, % at 10 µM;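 active = inhibition above 40% at the single screening dose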;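 also: 0% = DMSO control wells and 100% = blanks with heterologous ssDNA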
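System: human Rad51 nucleoprotein filaments preassembled on unlabelled ssDNA. Reagent: labelled 47-mer dsDNA for strand exchange. Schedule: 30-min compound preincubation and 15-min exchange, both room temperature. Measured by: FRET fluorescence dequenching, excitation 485 nm, emission 520 nm. Read-out: Fluorescence-based percent inhibition, control- and blank-normalised. Benchmarks: plate controls and plate blanks.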
PERK inh – blocks human PERK kinase. Q9NZJ5. CHO PERK-DD fusion, SEAP luminescence translation reporter. inhibition, % at 5.6 µM. 220,000 compounds, 0.17% hits. AID 1416;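 active = inhibition above the mean inhibition of all tested compounds plus 3 SD, set separately per screening campaign, cut at about 2.9% in these data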;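 also: PERK kinase domain activated by AP20187 dimerizer at 100 nM; 0% = DMSO with dimerizer and 100% = rapamycin at 8.4 µM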
Target sequence (Q9NZJ5 whole entry, looked up, the tested form may be a part): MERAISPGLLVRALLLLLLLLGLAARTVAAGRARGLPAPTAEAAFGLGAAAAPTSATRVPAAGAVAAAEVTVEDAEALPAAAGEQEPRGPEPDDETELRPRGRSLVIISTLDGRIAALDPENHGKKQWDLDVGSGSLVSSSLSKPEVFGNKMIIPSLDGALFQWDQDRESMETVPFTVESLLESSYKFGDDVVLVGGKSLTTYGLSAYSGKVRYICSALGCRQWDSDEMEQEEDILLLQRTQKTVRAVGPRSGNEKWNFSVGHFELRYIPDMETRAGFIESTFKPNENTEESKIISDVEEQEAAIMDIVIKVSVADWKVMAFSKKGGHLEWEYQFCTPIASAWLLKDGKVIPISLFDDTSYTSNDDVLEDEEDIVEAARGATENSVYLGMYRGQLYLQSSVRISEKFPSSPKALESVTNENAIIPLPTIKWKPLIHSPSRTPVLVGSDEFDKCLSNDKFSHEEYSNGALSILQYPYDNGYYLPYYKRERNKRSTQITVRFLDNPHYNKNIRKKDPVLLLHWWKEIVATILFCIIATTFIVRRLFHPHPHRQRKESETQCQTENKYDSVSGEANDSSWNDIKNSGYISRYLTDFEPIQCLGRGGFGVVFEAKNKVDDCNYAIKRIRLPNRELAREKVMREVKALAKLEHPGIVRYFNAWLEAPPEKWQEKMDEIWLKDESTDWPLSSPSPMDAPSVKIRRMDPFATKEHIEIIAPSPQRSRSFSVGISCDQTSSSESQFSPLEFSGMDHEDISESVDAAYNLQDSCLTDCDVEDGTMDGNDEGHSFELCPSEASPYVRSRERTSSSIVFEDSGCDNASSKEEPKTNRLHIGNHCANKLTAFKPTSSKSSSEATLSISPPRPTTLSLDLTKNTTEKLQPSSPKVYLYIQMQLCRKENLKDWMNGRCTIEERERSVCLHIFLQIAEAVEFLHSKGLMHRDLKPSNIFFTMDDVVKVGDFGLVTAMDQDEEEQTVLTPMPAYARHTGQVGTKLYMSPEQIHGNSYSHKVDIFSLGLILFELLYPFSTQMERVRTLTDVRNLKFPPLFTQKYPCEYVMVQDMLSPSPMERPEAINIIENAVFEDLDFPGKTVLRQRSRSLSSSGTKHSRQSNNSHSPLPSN
H9c2 TAG inh – triacylglycerol accumulation inhibition; H9c2 cells, Nile Red lipid (TAG) fluorescence; cells loaded with 200 µM oleic acid; inhibition, % at 12.5 µM; 230,000 compounds, 0.66% hits; AID 651582;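 active = pattern-corrected inhibition of lipid staining of at least 50% with the nuclear-stain viability signal not falling by more than 50%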;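 also: 0% = DMSO wells and 100% = triacsin C control wells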
MDM2 E3 inh – inhibitors of human Mdm2 E3 ubiquitin ligase; signal enhancement, % at 5 µM; AID 1230; 210,000 compounds, 0.11% hits; cell-based MDM2 ubiquitination luciferase reporter, 2 h; 0 = plate control, 100 = twice control, blank-subtracted;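 active = signal enhancement of 30% or more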;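 also: luminescence tracks abundance of the self-degrading MDM2-luciferase fusion protein; higher signal means inhibition of MDM2 E3 ligase activity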
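system = mammalian cells stably expressing self-ubiquitinating, self-degrading MDM2 E3–luciferase fusion | quantity = 2000 cells per well seeded | incubation = 4 h cell settling then 2 h compound exposure, 37 °C | signal = SteadyLite luminescence, 15 min reagent step | benchmarks = plate control and blank wells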
PKD1 inh – PKD1 (human) kinase inhibition. Q15139. inhibition, % (test concentration not listed). AID 797. PKD1 kinase fluorescence polarization assay. 200,000 compounds, 0.056% hits; in the data active = inhibition above about 50%
Hck Nef HTS – human Hck-Nef kinase inhibition. P08631. Recombinant Hck-YEEI plus Nef, Z-Lyte FRET kinase assay. inhibition, % at 20 µM. 220,000 compounds, 0.68% hits. AID 463187;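 active = Hck-Nef kinase inhibition above about 50%, limit read from the data; inactive = inhibition below that limit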;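 also: 0% = DMSO with Hck plus Nef and 100% = Hck alone without Nef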
The depositor's hits bear a star; i = inactive; . = no result given.

SMILES	Rad51 HR inh	PERK inh	H9c2 TAG inh	MDM2 E3 inh	PKD1 inh	Hck Nef HTS
Cc1ccc(NC(=O)CN2C(=O)/C(=C3\SC(=S)N(C4CCS(=O)(=O)C4)C3=O)c3ccccc32)cc1 (stereo unspecified)	-10	0	.	-16	-7	97*
Cc1nn(Cc2c(Cl)cccc2Cl)c(C)c1NC(=O)c1cn(-c2ccccc2)nc1-c1ccccc1	.	0	50*	9	-13	2
COC(=O)C1=CN(Cc2cccs2)C=C(C(=O)OC)C1c1ccc(OC)cc1OC	5	-1	.	0	-2	68*
CCc1nc2c(OCc3cc(Cl)cc(Cl)c3)cccn2c1N(C)C(=O)c1ccc(OC)cc1	.	.	2	.	.	.
COc1ccccc1-c1cc(C(F)(F)F)nc(S(=O)(=O)CCCC(=O)NCc2ccc(F)cc2)n1	-5	1	82	19	6	26
CCC1CCCCN1C(=O)CSc1nc2c(cnn2-c2ccc(C)cc2)c(=O)[nH]1 (stereo unspecified)	-1	3.2*	-3	-13	-3	1
CCN1CCc2c(sc(NC(=O)c3ccc(S(=O)(=O)N(C)CC4CCCO4)cc3)c2C(N)=O)C1 (stereo unspecified)	.	.	5	.	.	.
CC(C)c1cc(C(=O)N2CCCC(C(=O)c3ccc4ccccc4c3)C2)on1 (stereo unspecified)	.	2.9*	-6	-7	0	-3
Cc1ccc(-c2cc(N)n(-c3ccc(F)cc3)n2)cc1	8	3.4*	-3	-20	-2	-7
Cc1cccc2c1NC1(CCCC1)CC2C (stereo unspecified)	6	1	2	-16	.	11
CN(C)c1ncc(/C=C2/C(=O)NC(=S)N(C3CCCCC3)C2=O)cn1	3	0	.	-7	-4	68*
O=C(CNC(=O)c1ccc(Cl)cc1)c1ccccc1	.	.	-15	.	.	.
Cc1[nH]nc2c1C(=O)CCC2	86*	-1	-9	-5	-9	0
Nc1c(C(=O)NCC2CCCO2)sc2nc3c(c(-c4ccco4)c12)CC/C3=C\c1ccco1 (stereo unspecified)	-4	0	.	7	-3	88*
COCCNC(=S)N(C)[C@H]1C[C@H]2c3cc(-c4ccccc4)ccc3CCN2C(=O)[C@H]1[C@H](C)O	.	.	8	.	.	.
CC(C)c1ccccc1NC(=O)C1CC(=O)N(C2CCCC2)C1 (stereo unspecified)	.	.	-12	.	.	.
O=C(CSCc1c(Cl)cccc1Cl)N1CCOCC1	.	2	.	-18	0	7
CC(=O)c1c(N2CCN(c3ccccn3)CC2)nc(=S)n(-c2ccccc2)c1C	0	0	-14	-8	-5	19
Cc1ccc(Nc2nc(N)nc(-c3oc4ccccc4c3C)n2)cc1	.	0	58*	.	3	8
Cc1ccc(/C=C/C2=Cc3c(sc(NC(=O)CSc4n[nH]c(N)n4)c3C#N)C(C)(C)C2)o1	-46	1	.	-3	-3	64*
CCSC1=NCCN1C(=O)c1ccc(S(=O)(=O)N(C)C)cc1	41*	1	.	-3	-1	5
CCCCNC(=O)Oc1c(Br)cc2sc(=O)oc2c1Br	15	1	.	-9	.	56*
Cc1sc(NC(=O)CSc2n[nH]c(N)n2)c(C#N)c1C	.	.	0	.	.	.
CCCCOc1ccc(C(=O)N2CCNC(=O)C2CC(=O)OC(C)C)cc1 (stereo unspecified)	.	.	0	.	.	.
Cc1c(Nc2cc(N3CCOCC3)c3nonc3c2[N+](=O)[O-])c(=O)n(-c2ccccc2)n1C	-4	0	.	0	-4	-6
SMILES	Rad51 HR inh	PERK inh	H9c2 TAG inh	MDM2 E3 inh	PKD1 inh	Hck Nef HTS
CCCCCc1cc(=O)oc2c(C(CCN3CCCCC3)c3cc(OC)c(OC)c(OC)c3)c(OC)cc(OC)c12 (stereo unspecified)	6	.	80*	6	.	12
CCC(C)NCCOCCSc1ccc(Cl)cc1 (stereo unspecified)	-11	0	.	-7	-1	2
COCCCNc1c2c3c(cccc3[nH]c1=O)C(=O)c1ccccc1-2	i	0	-176	-7	110*	-7
C=CCn1c(SCC(=O)NC2CCCCC2)nnc1-c1cccnc1	.	.	5	.	.	.
CSc1nc2ccc(NC(=O)CSc3nnc(N)s3)cc2s1	-5	-1	.	-14	5	12
CCOC(=O)c1c(CSC(=N)N)n(C)c2cc(Br)c(OC(C)=O)cc12	6	-1	21	-8	.	22
Cc1cccc(NC(=O)CN2C(=O)S/C(=C\c3ccc(O)c([N+](=O)[O-])c3)C2=O)c1	7	0	0	-4	-2	61*
Cc1ccc2c(c1)c1ccc3c(c1n2C)C(=O)C=CC3=O	-8	0	.	40*	.	13
COc1ccccc1S(=O)(=O)Nc1cccc(S(=O)(=O)N2CCCC2)c1	.	.	4	.	.	.
CCOCCCn1c(=N)c(C(=O)Nc2cc(C)on2)cc2c(=O)n3ccccc3nc21	.	1	.	.	-7	68*
c1ccc(N2CCN(c3ccccc3)C2c2cccs2)cc1	-26	0	.	36*	2	-1
O=c1[nH]c(Cc2ccccc2)nc2scc(-c3ccccc3)c12	5	0	-16	-17	-4	1
COCc1cccc(-c2csc(C(C)(O)c3cccc(F)c3)n2)c1 (stereo unspecified)	.	.	-3	.	.	.
CCCc1cc(-n2ccnc2)n2c(nc3ccccc32)c1C#N	.	0	5	-10	-2	5
O=C(CSc1nc2c([nH]c3ccccc32)c(=O)n1-c1cccc(Cl)c1)N1CCOCC1	-9	1	22	-7	-1	53*
CCCc1cc(NCCCO)n2c(nc3ccccc32)c1C#N	19	1	0	-6	.	194*
O=c1cc(-c2ccccc2Cl)oc2cc(O)cc(O)c12	-5	1	-25	.	-6	2
CN(Cc1ccc(Cl)s1)C(=O)CCl	-4	0	65*	-1	7	15
CCCC(=O)Nc1ccc(Cl)c(NC(=O)c2cccnc2)c1	1	2	.	-3	-7	4
O=S(=O)(Nc1ccccc1N1CCCCC1)c1ccc(F)cc1	-14	3.2*	-12	-10	.	-3
O=C(NNC(=O)c1cccc(C(F)(F)F)c1)c1ccc(-n2cnnn2)cc1	.	.	11	.	.	.
O=c1oc2c(CN3CCOCC3)c(O)c(Cl)cc2c2c1CCCC2	-2	0	.	-8	-1	80*
COc1ccc(N=Nc2n(C)c3ccccc3[n+]2C)cc1	.	3.4*	.	-90	.	11
CCOC(=O)C1(CCOc2ccccc2)CCN(Cc2cccc3nonc23)CC1	-5	-1	-22	-8	-7	12
CCN(CC)CC(C)(C)C(=O)/C=C/c1ccc(/C=C/C(=O)C(C)(C)CN(CC)CC)cc1	.	.	112*	.	.	.
CC(C)C(=O)OCc1cn(-c2ccc(Cl)c(Cl)c2)nn1	15	1	-5	-1	-6	18
CC(NC(=O)Cn1ncc(Cl)c(Cl)c1=O)C12CC3CC(CC(C3)C1)C2 (stereo unspecified)	11	1	.	99*	-1	20
CC1C2=C(CCCC2=O)N(c2cccc3ccccc23)C2=C1C(=O)CCC2	.	0	.	.	2	18
CS(=O)(=O)N1CCN(C(=O)c2ccc(Cl)s2)CC1	43*	2	-12	-16	-2	-2
